# Assay outcomes: PubChem, several laboratories
# RAM inhibit – inhibitors of the yeast RAM network, primary screen, dse1pr::URA3 reporter, 5-FOA selection; S. cerevisiae dse1pr::URA3 reporter, 5-FOA growth OD615, 2 d; analog-sensitive cbk1-as2 kinase mutant strain; AID 868, 2007; inhibition, % at 50 µM; actives 1.8% (n = 190,000);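 active = inhibition above a set limit, 3 SD over mean compound inhibition, cut at about 8.4% in these data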;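 also: 0% = DMSO-only wells with no growth and 100% = 10 µM 1-NA-PP1 full growth; inhibition rescues growth on 5-FOA so higher OD means more RAM inhibition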
# Yeast growth inh – growth inhibitors of yeast BB579 in restrictive medium, primary screen, yeast lifespan-shortening project, S. cerevisiae; OD615, 48 h; inhibition, % at 10 µM; actives 0.51% (n = 140,000); AID 804, 2007;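 active = inhibition above a set limit, 3 SD over the mean compound inhibition, cut at about 44% in these data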
#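 Test system: S. cerevisiae DeaD strain BB579 yeast; Medium: restrictive CSMM-D medium; Compound: one dose, 10 µM compound with 0.25% DMSO; Incubation: 4 h cell preincubation, 48 h compound exposure, 30 °C humidified; Signal: OD at 615 nm; Benchmarks: amphotericin B at 10 µg/mL as positive control.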
# Phagocytosis inh – inhibitors of macrophage phagocytosis, primary screen, imaging, J774A.1 cells, IgG beads | J774A.1 macrophage IgG-bead phagocytosis | inhibition, % at 5 µM | actives 0.07% (n = 110,000) | AID 1029, 2008;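 active = inhibition above the mean of the plate negative controls plus 5 SD, cut at about 13% in these data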;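 also: phagocytic index as fraction of beads internalized from green versus red external bead signal; plate controls were DMSO negative control for no effect and cytochalasin-D positive control for full effect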
# Yeast life ext – compounds extending yeast replicative lifespan, primary screen, S. cerevisiae, OD615. actives 0.68% (n = 130,000). S. cerevisiae growth with nicotinamide; deaD strain in restrictive glucose medium. inhibition of the nicotinamide effect, % at 10 µM;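 active = inhibition above a set limit, placed 3 SD over the median of all compounds, cut at about 26% in these data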;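 also: 0% = nicotinamide-treated wells and 100% = cells grown without nicotinamide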
#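 Assay system: engineered S. cerevisiae DeaD replicative-lifespan strain, galactose-grown log-phase cells; medium: restrictive CSMM-D dextrose medium; also added: nicotinamide, 1.5 mM, co-present with compound; schedule: 48 h compound exposure at 30 °C, humidified; detection: absorbance at 615 nm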
# The depositor's hits bear a star; . = not tested or not shown; + = active, no number; [ ] = remark or other dose. Shown are actives, neighbours in structure and some others; about 2.7% of the full set was active somewhere.
SMILES,RAM inhibit,Yeast growth inh,Phagocytosis inh,Yeast life ext
O=c1oc2ccccc2c(O)c1/C=C1\C=Nc2ccccc21,2,86*,.,-4
COc1ccc2c(C)cc(SCC(=O)Nc3cccnc3Cl)nc2c1,6,.,.,.
CC1=C(C(=O)OCc2ccccc2)C(c2ccc3ccccc3c2)NC(=O)N1CCCCCC(=O)O (configuration not stated),7,-33,.,26
CCN(CC)S(=O)(=O)c1ccc(NC(=O)CSc2cccc[n+]2[O-])cc1,-1,65*,1,-5
CCC(=O)Nc1nc(C)c(Oc2ccccc2)c(=O)[nH]1,-1,-28,0,-7
Cc1cc(Cl)ccc1OCC(=O)OCC(=O)Nc1ccc(F)c([N+](=O)[O-])c1,9.2*,-21,0,-5
O=C(c1ccco1)n1nc(-c2cccnc2)nc1NCc1ccco1,2,.,.,.
CCC(=O)N(Cc1ccco1)C1CC(=O)N(c2ccccc2)C1=O (configuration not stated),1,-17,-1,9
C=C(C)COc1ccc(-c2[nH]ncc2Oc2cccc(OC)c2)c(O)c1,4,75*,0,-31
Cc1noc(C)c1COC(=O)C(c1ccccc1)c1ccccc1,2,.,.,.
CN1CCN(c2ccccc2NC(=O)c2ccc(-c3ccc(Cl)cc3Cl)o2)CC1,3,-10,0,-22
O=C(Nc1cccc(N=Cc2cc(Br)cc(Br)c2O)c1)c1ccco1,-1,100*,-2,-10
CCc1[nH]nc2c1C(c1ccc(Br)s1)C(C#N)=C(N)O2 (configuration not stated),0,-26,1,58*
O=S(=O)(NCc1ccccc1Cl)c1cccs1,0,.,.,.
COc1cc(S(=O)(=O)Nc2cccc(C)c2)ccc1N=Cc1c(C)[nH]n(-c2ccccc2)c1=O,8.5*,-33,-7,-5
CCC(=O)N(Cc1ccc(S(N)(=O)=O)cc1)C1CC(=O)N(c2ccccc2)C1=O (configuration not stated),2,.,.,.
O=S1(=O)Nc2c(ccc3cccnc23)-c2ccccc21,-2,100*,-2,-13
COc1ccccc1-c1nc2ccccc2nc1-c1ccccc1OC,1,-22,-8,4
COc1ccc(OCC(=O)N/N=C(\C)CC(=O)Nc2cccc([N+](=O)[O-])c2)cc1,2,.,.,.
Cc1ccc(SC(c2ccc(C)cc2)C(Cn2cncn2)C(=O)c2ccccc2)cc1 (configuration not stated),11*,-21,-1,1
NS(=O)(=O)c1cccc(NC(=O)COC(=O)/C(=C/c2cccs2)c2cccs2)c1,5,-14,-7,-1
Cc1ccc(C)c2c1cc(C)c1nnc(SCC(=O)c3cccs3)n12,11*,-15,-6,-3
O=C(N=c1ccn(-c2nc3ccccc3nc2NS(=O)(=O)c2ccccc2)cc1)c1cccs1,8.5*,-47,-15,5
CCOc1ccccc1NC(=O)CCN(c1ccc(C)cc1)S(=O)(=O)c1ccccc1,9.2*,-17,-11,-1
COc1cc(CNc2nnnn2C)ccc1OCc1c(F)cccc1Cl,2,.,.,.
SMILES,RAM inhibit,Yeast growth inh,Phagocytosis inh,Yeast life ext
O=C(Nc1ccccc1N1CCCCC1)c1ccc(-c2cccc(Cl)c2)o1,9.5*,-24,2,0
COc1cc2c(cc1OC)C1(Nc3c-2c(-c2ccccc2)nn3-c2ccccc2)C(=O)Nc2ccccc21 (configuration not stated),6,-42,-1,0
CC(C)Nc1nc(-c2ccccc2)nc(-n2ccnc2)n1,2,-23,-1,-9
Cn1c(SCC(=O)c2ccc3c(c2)OCCO3)nnc1C1CC1,0,-1,.,.
CC(C)CCN1CCN(Cc2ccon2)CC1CCO (configuration not stated),0,.,.,.
O=C(O)C1C2C=CC(O2)C1C(=O)NC1CCCc2ccccc21 (configuration not stated),0,77*,.,-12
CCSC1=N/C(=C\c2cccnc2)C(=O)N1c1ccccc1,0,-47,7,1
CSC1=N/C(=C\c2c(F)cccc2Cl)C(=O)S1,3,-20,5,31*
CCOc1ccccc1OCCOc1ccccc1OC(C)C,18*,12,0,-8
Cc1cccc(NC(=O)c2c(O)c3cccc4c3n(c2=O)CCC4)n1,0,-72,0,74*
CCOC(=O)c1cnc(-n2nc(C)cc2C)nc1Nc1ccccc1OC,2,-33,0,0
CCCc1ccc(Oc2cn[nH]c2-c2ccc(O)cc2O)cc1,2,-44,-1,-7
O=C(c1sc(N2CCOCC2)nc1-c1ccccc1)N1CCCCC1,1,-17,-8,1
O=C(/C=C/c1ccc([N+](=O)[O-])s1)N1CCCCC1,0,.,.,.
CCOc1ccc(-n2c(=S)sc3c(=O)[nH]c(SCC(=O)NCC4CCCO4)nc32)cc1 (configuration not stated),8.7*,-52,-2,9
COc1ccc(/C=c2/sc3n(c2=O)C(c2ccccc2OC)C2=C(N=3)c3ccccc3CC2)cc1O (configuration not stated),9.5*,-33,0,-12
COc1cc(Sc2ccc(C)cc2)c(OC)cc1N,11*,-23,-3,-12
O=C(N=Nc1c(O)n(Cc2ccccc2)c2ccccc12)c1ccc(O)cc1,4,-42,-10,-2
CS/C(=N\S(=O)(=O)c1cccs1)Nc1ccc(Br)cc1F,1,-10,-8,31*
CCN(c1ccccc1)S(=O)(=O)c1ccc(C(=O)OC(C)C(=O)NCCC2=CCCCC2)cc1 (configuration not stated),9.0*,-12,-4,3
O=C(NN1C(=O)c2ccccc2C1=O)c1ccncc1,1,.,.,.
CC(C)n1c(=O)c2c(O)cc(=O)oc2c2ccccc21,2,-8,.,63*
C=CCN1C(=O)/C(=C\c2ccc(Cl)cc2)N=C1SCC(=O)NC1CCCCC1,1,-34,0,-1
COc1ccc(NS(=O)(=O)c2cc(NC(=O)[C@@H](NC(=O)c3ccccc3)C(C)C)ccc2C)cc1,8.6*,-33,3,1
COCc1cc(=O)[nH]c(/N=C(\N)Nc2cccc(Cl)c2)n1,1,.,.,.
SMILES,RAM inhibit,Yeast growth inh,Phagocytosis inh,Yeast life ext
O=C(OCC(=O)N1CCN(C(=O)c2ccco2)CC1)c1cc(-c2ccco2)nc2ccccc12,7,-65,2,-19
COc1ccc(/C=N/NC(=O)CSc2nnc(CCCc3ccc(OC)c(C)c3)o2)cc1,10*,-37,0,-1
Cc1ccc(OCCOc2ccc(Cl)cc2Cl)c([N+](=O)[O-])n1,7,-14,-8,-6
CC1(C)CC(=O)C2=C(C1)OC(N)=C([N+](=O)[O-])C2c1cccs1 (configuration not stated),0,-20,-6,28*
COC(=O)C/C=C/[C@@H](C)[C@@H](/C=N/O[C@@H](C)c1cn([C@H](CO)Cc2ccccc2)nn1)NS(=O)(=O)c1ccc(C)cc1,0,-1,.,2
CC(C)OC(=O)/C(C#N)=C/c1c[nH]c2ccccc12,2,-56,.,-7
